{"source": "paper PMC4130341", "about": "(Journal of nuclear medicine : official publication, Society …, 2013)", "key": {"[1]": {"tested_on": "293 (integrin αvβ6–negative) tumors", "assay": "Excised tissue biodistribution", "type": "in vivo, mice", "details": "γ-counter, mean ± SD", "in_short": "(§1)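 Tumors were grown as subcutaneous shoulder xenografts (10^7 BxPC3 or HEK-293 cells) in 6-wk female nu/nu mice to 10 mm diameter. Isoflurane-anaesthetised mice received 2–3 MBq of 18F-fluorobenzoate peptide by tail vein and were euthanised at 0.5 or 2 h. Weighed tissues were γ-counted and expressed as decay-corrected %ID/g, mean ± SD. Group sizes: BxPC3 3 (0.5 h), 4–5 (2 h); 293 3 (0.5 h), 3–4 (2 h); nontumor 6 (0.5 h), 8 (2 h).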"}, "[2]": {"assay": "Small-animal PET, static scans, BxPC3 xenografts", "type": "in vivo, mice", "details": "female, nu/nu, mouse, iv, total radioactivity", "in_short": "(§2)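 Nu/nu female mice (6 wk) carried BxPC3 shoulder xenografts of 10 mm diameter. Under isoflurane they were dosed intravenously (tail vein) with 2–3 MBq of 18F-fluorobenzoate-labelled peptide. Rodent microPET 5-min static scans were taken at 0.5, 1 and 2 h. Tumor, kidney, liver and hind-leg muscle signals were quantified, given as mean ± SD (n = 4–5 per tracer) and compared by 2-tailed t test, P < 0.05.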"}, "[3]": {"tested_on": "BxPC3 (integrin αvβ6–positive) pancreatic adenocarcinoma xenografted tumors", "assay": "Small-animal PET, static scans, BxPC3 xenografts", "type": "in vivo, mice", "details": "mean ± SD", "in_short": "as §2"}, "BxPC3 tumors": {"tested_on": "BxPC3 tumors", "assay": "Coinjection study with unlabeled peptide, excised tissue biodistribution", "type": "in vivo, mice", "details": "250 µg unlabeled S02 coinjected"}, "[4]": {"tested_on": "BxPC3 (integrin αvβ6–positive) tumors", "assay": "Excised tissue biodistribution", "type": "in vivo, mice", "details": "γ-counter, mean ± SD", "in_short": "as §1"}, "[5]": {"tested_on": "BxPC3 xenografted tumors; heart (blood) radioactivity", "assay": "Dynamic PET", "type": "in vivo", "details": "from radioactivity in the heart, 10-min dynamic PET, mice, tail vein", "in_short": "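Female nu/nu mice (6 wk) received 10^7 BxPC3 or HEK-293 cells subcutaneously in the shoulder and grew tumors to 10 mm diameter. Under isoflurane, mice got 2–3 MBq of 18F-fluorobenzoate-labelled peptide by tail vein. A 10-min dynamic scan was acquired on a rodent microPET. Mean signal in ellipsoid regions of interest was quantified.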"}}, "note": "Bridge positions count the residues as written; N and C are the ends. Peptide text beside a SMILES is read from it. * marks the point of attachment. Benzoyl(4-F) = O=C(c1ccc(F)cc1)*", "data": [{"smiles": "CC[C@H](C)[C@@H]1NC(=O)[C@@H]2CSSC[C@H](NC(=O)CNC(=O)c3ccc(F)cc3)C(=O)N[C@@H](CCCNC(=N)N)C(=O)N[C@@H](CO)C(=O)N[C@@H](CC(C)C)C(=O)N[C@@H](C)C(=O)N[C@@H](CCCNC(=N)N)C(=O)N[C@@H]([C@@H](C)O)C(=O)N[C@@H](CC(=O)O)C(=O)N[C@@H](CC(C)C)C(=O)N[C@@H](CC(=O)O)C(=O)N[C@@H](Cc3c[nH]cn3)C(=O)N[C@@H](CC(C)C)C(=O)N[C@@H](CCCNC(=N)N)C(=O)NCC(=O)N[C@@H](CCCNC(=N)N)C(=O)N[C@H]3CSSC[C@H](NC1=O)C(=O)N[C@@H](CC(C)C)C(=O)N[C@@H](CCC(=O)O)C(=O)N[C@@H](CC(N)=O)C(=O)NCC(=O)N[C@@H](Cc1ccccc1)C(=O)N[C@H](C(=O)NCC(=O)O)CSSC[C@H](NC(=O)[C@H](CC(=O)O)NC(=O)[C@H](CO)NC(=O)[C@H](CC(=O)O)NC(=O)[C@H](CO)NC(=O)[C@H](CO)NC3=O)C(=O)N[C@@H](CC(C)C)C(=O)N[C@@H](C)C(=O)N[C@@H](CCC(=O)O)C(=O)N2", "note": "[^18F-fluorobenzoate-S02] ({Benzoyl(4-F)}-GCRSLARTDLDHLRGRCSSDSDCLAECICLENGFCG-OH; disulfide 2-27, 17-29, 23-35; C-terminus assumed)", "values": [{"measurement": "tumor uptake, excised tissue, 293", "setting": "[1]; 0.5 h after injection, n = 3", "value": "0.11 ± 0.02", "unit": "%ID/g"}, {"measurement": "tumor uptake, excised tissue, 293", "setting": "[1]; 2 h after injection, n = 3–4", "value": "0.10 ± 0.05", "unit": "%ID/g"}, {"measurement": "tissue uptake at 1 h", "setting": "[2]; kidney", "value": "7 ± 3", "unit": "%ID/g"}, {"measurement": "tissue uptake at 1 h", "setting": "[2]; liver", "value": "0.3 ± 0.1", "unit": "%ID/g"}, {"measurement": "kidney uptake, PET", "setting": "[3]; 0.5 h", "value": "18% ± 6%"}, {"measurement": "tumor uptake, PET, BxPC3", "setting": "[3]; 0.5 h after injection, 2–3 MBq tail vein, nude mice, n = 4–5", "value": "1.3% ± 0.4%"}, {"measurement": "tumor signal, PET, BxPC3", "setting": "[3]; 1 h after injection, 2–3 MBq tail vein", "value": "0.7 ± 0.3", "unit": "% ID/g"}, {"measurement": "liver uptake, PET", "setting": "[3]; time not printed at place (given beside the 0.5 h kidney values)", "value": "0.9% ± 0.3%"}, {"measurement": "effect of unlabeled peptide coinjection on tumor uptake", "setting": "BxPC3 tumors", "value": "does not demonstrate tumor uptake reduction"}, {"measurement": "tumor uptake, excised tissue, BxPC3", "setting": "[4]; 0.5 h after injection, n = 3", "value": "0.71 ± 0.13", "unit": "%ID/g"}, {"measurement": "tumor uptake, excised tissue, BxPC3", "setting": "[4]; 2 h after injection, n = 4–5", "value": "0.24 ± 0.06", "unit": "%ID/g"}, {"measurement": "blood clearance half-time", "setting": "[5]", "value": 1.8, "unit": "min"}]}]}
